Test results reported in ChEMBL document CHEMBL3102749, “Antiprotozoal activity of dicationic 3,5-diphenylisoxazoles, their prodrugs and aza-analogues” (Bioorg Med Chem, 2014).
Activity calls are given as the source filed them. No cut-off for these calls is given here.

How the values were obtained:
Plasmodium falciparum = experiment: Antiplasmodial activity against chloroquine/pyrimethamine-resistant Plasmodium falciparum K1 infected in human red blood cells assessed as [3H]-hypoxanthine incorporation incubated for 48 hrs prior to [3H]-hypoxanthine addition measured after 24 hrs by liquid scintillation counting analysis; format: functional, organism-based
L6 = experiment: Cytotoxicity against rat L6 cells assessed as cell viability after 70 hrs by Alamar blue assay; format: cell-based; details: L6, 70 h
[1] = tested on: Trypanosoma brucei rhodesiense; experiment: Trypanocidal activity against bloodstream form of Trypanosoma brucei rhodesiense STIB900 infected in NMRI mouse assessed as mean parasitemia relapse day at 5 mg/kg, ip qd administered for 4 days; format: functional; details: route intraperitoneal
Procedure, shortened: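 Mice infected with STIB900 received 4 consecutive daily intraperitoneal doses, 4 mice per group. The secondary endpoint was mean relapse day post-infection, which separates weaker compounds; mice surviving 60 days without parasitemia relapse were scored as cured.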

[2] = tested on: Trypanosoma brucei rhodesiense; experiment: Trypanocidal activity against bloodstream form of Trypanosoma brucei rhodesiense STIB900 infected in NMRI mouse assessed as mean survival days at 5 mg/kg, ip qd administered for 4 days; format: functional
Procedure, shortened: (§1)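 Mice infected with T. b. rhodesiense STIB900 (acute model) dosed once daily for 4 consecutive days, ip (diamidines) or oral (prodrugs). Cure means survival to 60 days post infection without parasitemia relapse. Mean survival days post infection are averaged over all mice, with cured mice counted as >60 days.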

[3] = tested on: Trypanosoma brucei rhodesiense; experiment: Antitrypanosomal activity against Trypanosoma brucei rhodesiense STIB900 assessed as growth inhibition after 70 hrs by Alamar blue assay; format: functional, organism-based; details: STIB900, 70 h
[4] = Selectivity index, ratio of IC50 for rat L6 cells to IC50 for Trypanosoma brucei rhodesiense STIB900; format: toxicity, cell-based; details: read-out: Ratio IC50
Procedure, shortened: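 Ratio of IC50 in L6 rat myoblast cytotoxicity assay to IC50 against T. b. rhodesiense STIB900; each IC50 is the mean of two independent assays.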

[5] = Selectivity index, ratio of IC50 for rat L6 cells to IC50 for chloroquine/pyrimethamine-resistant Plasmodium falciparum K1 infected in human red blood cells; format: toxicity, cell-based; details: read-out: Ratio IC50
Procedure, shortened: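 Ratio of IC50 in L6 rat myoblast cytotoxicity assay to IC50 against P. falciparum K1; each IC50 is the mean of two independent assays.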

[6] = tested on: Trypanosoma brucei rhodesiense; experiment: Trypanocidal activity against bloodstream form of Trypanosoma brucei rhodesiense STIB900 infected in NMRI mouse assessed as decrease in parasitemia at 20 mg/kg, ip qd administered for 4 days measured once per week until 60 days by microscopic analysis; format: functional, organism-based; parameters: dose 20 mg/kg
Procedure, shortened: (§2)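 Mice infected with T. b. rhodesiense STIB900 received one dose daily for 4 consecutive days, 4 mice per group. Diamidines were given intraperitoneally and prodrugs orally. The primary endpoint was cures per group: a mouse counted as cured if it survived 60 days post-infection without parasitemia relapse.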

[7] = tested on: Trypanosoma brucei rhodesiense; experiment: Trypanocidal activity against bloodstream form of Trypanosoma brucei rhodesiense STIB900 infected in NMRI mouse assessed as mean survival days at 20 mg/kg, ip qd administered for 4 days; format: functional; details: route intraperitoneal; procedure, shortened: as §1
[8] = tested on: Trypanosoma brucei rhodesiense; experiment: Trypanocidal activity against bloodstream form of Trypanosoma brucei rhodesiense STIB900 infected in NMRI mouse assessed as decrease in parasitemia at 5 mg/kg, ip qd administered for 4 days measured once per week until 60 days by microscopic analysis; format: functional, organism-based; parameters: dose 5 mg/kg; procedure, shortened: as §2
[9] = tested on: Trypanosoma brucei rhodesiense; experiment: Trypanocidal activity against bloodstream form of Trypanosoma brucei rhodesiense STIB900 infected in NMRI mouse assessed as mean survival days at 100 mg/kg, po qd administered for 4 days; format: functional; procedure, shortened: as §1
[10] = tested on: Trypanosoma brucei rhodesiense; experiment: Trypanocidal activity against bloodstream form of Trypanosoma brucei rhodesiense STIB900 infected in NMRI mouse assessed as decrease in parasitemia at 25 mg/kg, po qd administered for 4 days measured once per week until 60 days by microscopic analysis; format: functional, organism-based; parameters: dose 25 mg/kg; procedure, shortened: as §2
[11] = tested on: Trypanosoma brucei rhodesiense; experiment: Trypanocidal activity against bloodstream form of Trypanosoma brucei rhodesiense STIB900 infected in NMRI mouse assessed as mean survival days at 25 mg/kg, po qd administered for 4 days; format: functional; procedure, shortened: as §1

Compound: Cl.N=C(N)c1cncc(-c2cc(-c3ccc(C(=N)N)nc3)no2)c1
- IC50 (Plasmodium falciparum): 0.0048 µM
- IC50 (L6): 2.11 µM
- Time [1]: 60 days
- MSD ([2]; route intraperitoneal): >60 days
- IC50 [3]: 0.0191 µM
- selectivity ratio [4]: 111
- selectivity ratio [5]: 440

Compound: COc1ccc(C(=N)N)cc1-c1cc(-c2ccc(C(=N)N)cc2)no1.Cl.Cl
- MSD ([2]; route intraperitoneal): >60 days
- Activity [6]: Active
- MSD [7]: >60 days

Compound: Cl.Cl.Cl.N=C(N)c1ccc(-c2cc(-c3cc(C(=N)N)ccc3Cl)no2)cc1
- Time [1]: 7.75 days
- MSD [2]: inactive
- Activity [8]: inactive

Compound: Cl.Cl.N=C(N)c1ccc(-c2cc(-c3cc(C(=N)N)ccc3[N+](=O)[O-])no2)cc1
- Time [1]: 17 days
- MSD ([2]; route intraperitoneal): 29.75 days
- Activity [8]: inactive

Compound: COc1ccc(C(=N)N)cc1-c1cc(-c2cccc(C(=N)N)c2)no1.Cl.Cl
- Time [1]: 22.3 days
- MSD [2]: inactive

Compound: Cl.Cl.N=C(N)c1cccc(-c2cc(-c3ccc(C(=N)N)cc3[N+](=O)[O-])no2)c1
- Time [1]: 13 days
- MSD [2]: inactive
- Activity [8]: inactive

Compound: COc1cc(C(=N)N)ccc1-c1cc(-c2cccc(C(=N)N)c2)no1.Cl.Cl
- Time [1]: 18 days
- MSD [2]: inactive
- Activity [8]: inactive

Compound: Cl.Cl.N=C(N)c1ccc(-c2cc(-c3cncc(C(=N)N)c3)no2)cc1
- IC50 (Plasmodium falciparum): 0.0037 µM
- IC50 (L6): 4.32 µM
- Time [1]: 15 days
- IC50 [3]: 0.016 µM
- selectivity ratio [4]: 270
- selectivity ratio [5]: 1170

Compound: COc1ccc(C(=N)N)cc1-c1cc(-c2ccc(C(=N)N)cc2)on1.Cl.Cl
- MSD ([2]; route intraperitoneal): >60 days
- Activity [6]: Active
- MSD [7]: >60 days

Compound: Cl.Cl.Cl.N=C(N)c1cccc(-c2cc(-c3ccc(C(=N)N)cc3Cl)on2)c1
- Time [1]: 16 days
- MSD [2]: inactive
- Activity [6]: Active
- MSD [7]: >60 days

Compound: Cl.Cl.N=C(N)c1ccc(-c2cc(-c3cccc(C(=N)N)c3)no2)cc1
- Activity [6]: inactive
- MSD [7]: >29.25 days

Compound: COc1cc(C(=N)N)ccc1-c1cc(-c2cccc(C(=N)N)c2)on1.Cl.Cl
- Time [1]: 36.25 days
- MSD [2]: inactive
- Activity [8]: inactive

Compound: COc1ccc(C(=N)N)cc1-c1cc(-c2cc(C(=N)N)ccc2OC)on1.Cl.Cl
- Time [1]: 26 days
- MSD ([2]; route intraperitoneal): >50 days
- Activity [8]: inactive

Compound: Cl.Cl.N=C(N)c1ccc(-c2cc(-c3ccc(C(=N)N)nc3)on2)cn1
- IC50 (Plasmodium falciparum): 0.0004 µM
- IC50 (L6): 2.46 µM
- Time [1]: 24 days
- IC50 [3]: 0.0062 µM
- selectivity ratio [4]: 398
- selectivity ratio [5]: 6650

Compound: Cl.Cl.N=C(N)c1cccc(-c2cc(-c3cccc(C(=N)N)c3)on2)c1
- MSD ([2]; route intraperitoneal): 21.75 days
- MSD [7]: >58 days
- Activity [8]: inactive

Compound: Cl.Cl.N/C(=N\O)c1ccc(-c2cc(-c3cccc(/C(N)=N/O)c3)on2)cc1
- MSD [9]: >43.5 days

Compound: Cl.Cl.N=C(N)c1cccc(-c2cc(-c3ccc(C(=N)N)cc3[N+](=O)[O-])on2)c1
- Time [1]: 12.25 days
- MSD [2]: inactive
- Activity [8]: inactive

Compound: Cl.Cl.N=C(N)c1ccc(-c2cc(-c3cccc(C(=N)N)c3)on2)nc1
- IC50 (Plasmodium falciparum): 0.007 µM
- IC50 (L6): 121 µM
- Time [1]: 53 days
- MSD ([2]; route intraperitoneal): >60 days
- IC50 [3]: 0.0136 µM
- selectivity ratio [4]: 8900
- selectivity ratio [5]: 17400

Compound: Cl.Cl.N=C(N)c1ccc(-c2cc(-c3cc(C(=N)N)ccn3)no2)cc1
- IC50 (Plasmodium falciparum): 0.005 µM
- IC50 (L6): 71.2 µM
- Time [1]: 15.5 days
- IC50 [3]: 0.0528 µM
- selectivity ratio [4]: 1350
- Activity [8]: inactive
- selectivity ratio [5]: 14200

Compound: Cl.Cl.N/C(=N\O)c1ccc(-c2cc(-c3ccc(/C(N)=N/O)cc3)on2)cc1
- MSD [9]: >40.5 days

Compound: Cl.Cl.Cl.N=C(N)c1ccc(-c2cc(-c3cc(C(=N)N)ccc3Cl)on2)cc1
- Time [1]: 8.75 days
- MSD [2]: inactive
- Activity [8]: inactive

Compound: CO/N=C(\N)c1ccc(-c2cc(-c3cccc(/C(N)=N/OC)c3)no2)cc1.Cl.Cl
- Activity [10]: inactive
- MSD [11]: 8 days

Compound: Cl.Cl.N=C(N)c1ccc(-c2cc(-c3ccc(C(=N)N)nc3)no2)cc1
- IC50 (Plasmodium falciparum): 0.0004 µM
- IC50 (L6): 2.49 µM
- Time [1]: 25.7 days
- IC50 [3]: 0.0059 µM
- selectivity ratio [4]: 423
- selectivity ratio [5]: 6330

Compound: Cl.Cl.N=C(N)c1cncc(-c2cc(-c3ccc(C(=N)N)nc3)on2)c1
- IC50 (Plasmodium falciparum): 0.0035 µM
- IC50 (L6): 4.91 µM
- Time [1]: 25.25 days
- IC50 [3]: 0.0239 µM
- selectivity ratio [4]: 206
- Activity [8]: inactive
- selectivity ratio [5]: 1400

Compound: COc1cc(C(=N)N)ccc1-c1cc(-c2ccc(C(=N)N)cc2)no1.Cl.Cl
- MSD ([2]; route intraperitoneal): >48.75 days
- MSD [7]: >50.25 days

Compound: COc1ccc(/C(N)=N/O)cc1-c1cc(-c2ccc(/C(N)=N/O)cc2)on1.Cl.Cl
- Activity [10]: inactive
- MSD [11]: 18.25 days

Compound: Cl.Cl.N=C(N)c1ccc(-c2cc(-c3cccc(C(=N)N)c3)on2)cc1
- MSD ([2]; route intraperitoneal): >49.25 days
- MSD [7]: >51.25 days

Compound: COc1c(/C(N)=N/O)cccc1-c1cc(-c2ccc(/C(N)=N/O)cc2)no1.Cl.Cl
- Activity [10]: inactive
- MSD [11]: 25.75 days

Compound: Cl.Cl.Cl.N/C(=N\O)c1cccc(-c2cc(-c3ccc(/C(N)=N/O)cc3Cl)on2)c1
- Activity [10]: inactive
- MSD [11]: 8.5 days
